Experimental data published in ChEMBL document CHEMBL3400052, “Development of a time-resolved fluorescence probe for evaluation of competitive binding to the cholecystokinin 2 receptor” (Bioorg Med Chem, 2015).
The source made the active and inactive calls. The calls are words filed in the database; no cut-off is given here. Where a SMILES comes first, the peptide text is derived from it. [ ]: non-standard residue; d: D form. The star is where a group is joined. Hexanoyl(6-N3) = [N-]=[N+]=NCCCCCC(=O)*; Azidoacetyl = [N-]=[N+]=NCC(=O)*; X1 = C#CCCCCOCCOCCOCCOCCOCC(=O)*; Nle = CCCC[C@H](N)C(=O)O

Legend:
[1] = Retention time of the compound by reverse phase HPLC analysis; type: physicochemical
[2] = biological target: T1, Gastrin/cholecystokinin type B receptor (Homo sapiens) (UniProt P32239); assay: (§1) Displacement of Eu-DTPA-PEGO-CCK4 from human cholecystokinin 2 receptor overexpressed in HEK-293 cells co-expressing human MC4R after 1 hr by time resolved fluorescence-based competition binding assay; type: cell-based; settings: HEK293
T1 sequence (whole entry): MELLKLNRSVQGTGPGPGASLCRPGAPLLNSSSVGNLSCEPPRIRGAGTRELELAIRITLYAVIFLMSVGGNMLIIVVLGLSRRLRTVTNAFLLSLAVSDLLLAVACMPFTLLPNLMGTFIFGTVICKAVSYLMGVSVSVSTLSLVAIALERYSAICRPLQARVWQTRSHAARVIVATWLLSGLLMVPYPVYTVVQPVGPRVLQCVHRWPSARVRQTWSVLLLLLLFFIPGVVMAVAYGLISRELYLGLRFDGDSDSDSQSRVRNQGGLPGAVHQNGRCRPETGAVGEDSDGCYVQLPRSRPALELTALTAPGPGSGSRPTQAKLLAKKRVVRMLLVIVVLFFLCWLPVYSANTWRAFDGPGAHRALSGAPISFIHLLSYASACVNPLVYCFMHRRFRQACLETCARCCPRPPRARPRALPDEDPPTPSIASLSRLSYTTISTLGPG
Method in brief: (§2)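 HEK-293 cells engineered to co-express hCCK2R and hMC4R, grown in DMEM/10% FBS with zeocin and geneticin, seeded 240,000 per well in six-well plates. Each well received binding buffer (DMEM, HEPES, BSA, 1,10-phenanthroline, leupeptin, bacitracin, pH 7.4) containing 15 nM Eu probe plus competitor at 10^-12 to 10^-5 M. Incubation 1 h at 37 °C, then scraping, three washes, Enhancement Solution 1 h at 37 °C, Eu TRF read.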

[3] = biological target: T1, Gastrin/cholecystokinin type B receptor (Homo sapiens); assay: Displacement of Eu-DTPA-PEGO-CCK4 from human cholecystokinin 2 receptor overexpressed in HEK-293 cells co-expressing human MC4R after 1 hr by time resolved fluorescence-based competition binding assay relative to acetylated […]; type: cell-based; settings: HEK293
[4] = biological target: T2, Gastrin/cholecystokinin type B receptor (Homo sapiens, UniProt P32239); assay: as §1; type: cell-based, HEK293; method in brief: as §2
T2 sequence (P32239 whole entry): T1 sequence (whole entry)

[5] = Retention time of the compound by analytical HPLC method; type: physicochemical

Retention_time [1] | inhibition [2] | Structure (SMILES) | Ratio [3] | Ki [4] | Retention_time [5]
16.9 min |  | C#CCCCCOCCOCCOCCOCCOCC(=O)N[C@@H](Cc1c[nH]c2ccccc12)C(=O)N[C@@H](CCCC)C(=O)N[C@@H](CC(=O)O)C(=O)N[C@@H](Cc1ccccc1)C(N)=O (X1-W[Nle]DF-NH2) |  |  | 
 | inactive | NC(=O)[C@H](CO)NC(=O)CCCCCn1cc(CN(Cc2cn(CCCCCC(=O)N[C@@H](CO)C(N)=O)nn2)Cc2cn(CCCCCC(=O)N[C@@H](CO)C(N)=O)nn2)nn1 |  |  | 
22.9 min |  | CCCC[C@H](NC(=O)[C@H](Cc1c[nH]c2ccccc12)NC(=O)COCC(=O)NCCCOCCOCCOCCCNC(=O)CN(CCN(CCN(CC(=O)O)CC(=O)O)CC(=O)O)CC(=O)O)C(=O)N[C@@H](CC(=O)O)C(=O)N[C@@H](Cc1ccccc1)C(N)=O |  |  | 
14.6 min |  | CCCC[C@H](NC(=O)[C@H](Cc1c[nH]c2ccccc12)NC(=O)CN=[N+]=[N-])C(=O)N[C@@H](CC(=O)O)C(=O)N[C@@H](Cc1ccccc1)C(N)=O (Azidoacetyl-W[Nle]DF-NH2) |  |  | 
13.3 min |  | CCCC[C@H](NC(=O)[C@H](Cc1c[nH]c2ccccc12)NC(C)=O)C(=O)N[C@@H](CC(=O)O)C(=O)N[C@@H](Cc1ccccc1)C(N)=O (Ac-W[Nle]DF-NH2) | 1 | 6.1 nM | 17.47 min
17.7 min |  | CCCC[C@H](NC(=O)[C@H](Cc1c[nH]c2ccccc12)NC(=O)CCCCCN=[N+]=[N-])C(=O)N[C@@H](CC(=O)O)C(=O)N[C@@H](Cc1ccccc1)C(N)=O ({Hexanoyl(6-N3)}-W[Nle]DF-NH2) |  |  | 
 | inactive | NC(=O)[C@H](CO)NC(=O)CCCCCn1cc(COc2cc(OCc3cn(CCCCCC(=O)N[C@@H](CO)C(N)=O)nn3)cc(OCc3cn(CCCCCC(=O)N[C@@H](CO)C(N)=O)nn3)c2)nn1 |  |  | 

Structure (SMILES) | Retention_time [1] | inhibition [2] | Ratio [3] | Ki [4] | Retention_time [5]
CCCC[C@H](NC(=O)[C@H](Cc1c[nH]c2ccccc12)NC(=O)CCCCCn1cc(COc2cc(OCc3cn(CCCCCC(=O)N[C@@H](Cc4c[nH]c5ccccc45)C(=O)N[C@@H](CCCC)C(=O)N[C@@H](CC(=O)O)C(=O)N[C@@H](Cc4ccccc4)C(N)=O)nn3)cc(OCc3cn(CCCCCC(=O)N[C@@H](Cc4c[nH]c5ccccc45)C(=O)N[C@@H](CCCC)C(=O)N[C@@H](CC(=O)O)C(=O)N[C@@H](Cc4ccccc4)C(N)=O)nn3)c2)nn1)C(=O)N[C@@H](CC(=O)O)C(=O)N[C@@H](Cc1ccccc1)C(N)=O | 16.6 min |  | 2 | 3.7 nM | 22.42 min
CCCC[C@H](NC(=O)[C@H](Cc1c[nH]c2ccccc12)NC(=O)COCCOCCOCCOCCOCCCCc1cn(CCCCCCOc2cc(OCCCCCCn3cc(CCCCOCCOCCOCCOCCOCC(=O)N[C@@H](Cc4c[nH]c5ccccc45)C(=O)N[C@@H](CCCC)C(=O)N[C@@H](CC(=O)O)C(=O)N[C@@H](Cc4ccccc4)C(N)=O)nn3)cc(OCCCCCCn3cc(CCCCOCCOCCOCCOCCOCC(=O)N[C@@H](Cc4c[nH]c5ccccc45)C(=O)N[C@@H](CCCC)C(=O)N[C@@H](CC(=O)O)C(=O)N[C@@H](Cc4ccccc4)C(N)=O)nn3)c2)nn1)C(=O)N[C@@H](CC(=O)O)C(=O)N[C@@H](Cc1ccccc1)C(N)=O | 19.8 min |  | 0.2 | 30 nM | 25.12 min
CCCC[C@H](NC(=O)[C@H](Cc1c[nH]c2ccccc12)NC(=O)Cn1cc(CN(Cc2cn(CC(=O)N[C@@H](Cc3c[nH]c4ccccc34)C(=O)N[C@@H](CCCC)C(=O)N[C@@H](CC(=O)O)C(=O)N[C@@H](Cc3ccccc3)C(N)=O)nn2)Cc2cn(CC(=O)N[C@@H](Cc3c[nH]c4ccccc34)C(=O)N[C@@H](CCCC)C(=O)N[C@@H](CC(=O)O)C(=O)N[C@@H](Cc3ccccc3)C(N)=O)nn2)nn1)C(=O)N[C@@H](CC(=O)O)C(=O)N[C@@H](Cc1ccccc1)C(N)=O | 15.1 min |  | 5 | 1.2 nM | 21.18 min
